Data published in ChEMBL document CHEMBL4330069, “Boosting the efficacy of anti-MRSA β-lactam antibiotics via an easily accessible, non-cytotoxic and orally bioavailable FtsZ inhibitor” (Eur J Med Chem, 2019).
Values after ≈ are worked out from the molar mass of the structure shown.

Assays:
Staphylococcus aureus [1] = test: Synergistic antibacterial activity against multidrug-resistant Staphylococcus aureus isolate 1344 assessed as fractional Inhibitory concentration index in presence of amoxicillin by broth microdilution assay; format: functional
In short: (§1)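 CLSI broth microdilution run on clinical MRSA isolates with each β-lactam alone, the test agent alone, and the two combined; agents dissolved in DMSO. Growth inhibition was read by eye. FIC index = FIC(compound) + FIC(β-lactam), where each FIC is the MIC in combination divided by the MIC alone. An index ≤0.5 was taken as synergy.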

Staphylococcus aureus [2] = test: Antibacterial activity against multidrug-resistant Staphylococcus aureus isolate 2973 by broth microdilution assay; format: functional
In short: (§2)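 Broth microdilution MIC per CLSI guidelines against clinical MRSA isolates, for β-lactams and test compound alone and in combination. Compounds were dissolved in DMSO. Growth was read by eye, in duplicate. FIC index = FIC(compound) + FIC(drug); synergy defined as FIC index ≤0.5.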

Staphylococcus aureus [3] = test: Synergistic antibacterial activity against multidrug-resistant Staphylococcus aureus isolate 3332 assessed as fractional Inhibitory concentration index in presence of methicillin by broth microdilution assay; format: functional
Staphylococcus aureus [4] = test: Synergistic antibacterial activity against multidrug-resistant Staphylococcus aureus isolate 2973 assessed as fractional Inhibitory concentration index in presence of cloxacillin by broth microdilution assay; format: functional
Staphylococcus aureus [5] = test: Synergistic antibacterial activity against multidrug-resistant Staphylococcus aureus isolate 2728 assessed as fractional Inhibitory concentration index in presence of meropenem by broth microdilution assay; format: functional
Staphylococcus aureus [6] = test: Synergistic antibacterial activity against multidrug-resistant Staphylococcus aureus isolate 1749 in presence of meropenem by broth microdilution assay; format: functional
In short: (§3)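 Clinical MRSA isolate panel; compound and β-lactam tested alone and in combination by CLSI broth microdilution, compounds dissolved in DMSO, growth inhibition scored by eye, run in duplicate. FIC index = FIC(compound) + FIC(drug), each the MIC in combination divided by the MIC alone; an index ≤ 0.5 was called synergy.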

Staphylococcus aureus [7] = test: Synergistic antibacterial activity against multidrug-resistant Staphylococcus aureus isolate 1717 in presence of amoxicillin by broth microdilution assay; format: functional; in short: as §3
Staphylococcus aureus [8] = test: Synergistic antibacterial activity against multidrug-resistant Staphylococcus aureus isolate 254 assessed as fractional Inhibitory concentration index in presence of methicillin by broth microdilution assay; format: functional
Staphylococcus aureus [9] = test: Synergistic antibacterial activity against multidrug-resistant Staphylococcus aureus isolate 3267 assessed as fractional Inhibitory concentration index in presence of meropenem by broth microdilution assay; format: functional
Staphylococcus aureus [10] = test: Synergistic antibacterial activity against multidrug-resistant Staphylococcus aureus isolate 3580 assessed as fractional Inhibitory concentration index in presence of methicillin by broth microdilution assay; format: functional
[11] = AUC (0 to infinity) in Sprague-Dawley rat at 50 mg/kg, po by UPLC-MS/MS analysis; format: ADME, organism-based; design: dose 50 mg/kg, route oral, time infinity; conditions: in vivo
Staphylococcus aureus [12] = test: Synergistic antibacterial activity against multidrug-resistant Staphylococcus aureus isolate 85 in presence of methicillin by broth microdilution assay; format: functional
Staphylococcus aureus [13] = test: Antibacterial activity against multidrug-resistant Staphylococcus aureus isolate 1402 by broth microdilution assay; format: functional; in short: as §2
Staphylococcus aureus [14] = test: Synergistic antibacterial activity against multidrug-resistant Staphylococcus aureus isolate 2973 assessed as fractional Inhibitory concentration index in presence of methicillin by broth microdilution assay; format: functional
Staphylococcus aureus [15] = test: Synergistic antibacterial activity against multidrug-resistant Staphylococcus aureus isolate 2895 in presence of amoxicillin by broth microdilution assay; format: functional
In short: (§4)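 CLSI broth microdilution on clinical MRSA isolates. MICs were measured for the β-lactam alone, the test agent alone and the two combined. Compounds were dissolved in DMSO, and growth inhibition was scored by eye. FIC index is the sum, over both agents, of MIC in combination divided by MIC alone. An FIC index ≤0.5 was taken as synergy.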

Staphylococcus aureus [16] = test: Synergistic antibacterial activity against multidrug-resistant Staphylococcus aureus isolate 1136 in presence of cloxacillin by broth microdilution assay; format: functional; in short: as §3
Staphylococcus aureus [17] = test: Synergistic antibacterial activity against multidrug-resistant Staphylococcus aureus isolate 200 in presence of methicillin by broth microdilution assay; format: functional; in short: as §3
Staphylococcus aureus [18] = test: Antibacterial activity against multidrug-resistant Staphylococcus aureus isolate 2895 by broth microdilution assay; format: functional; in short: as §2
Staphylococcus aureus [19] = test: Synergistic antibacterial activity against multidrug-resistant Staphylococcus aureus isolate 2901 assessed as fractional Inhibitory concentration index in presence of meropenem by broth microdilution assay; format: functional
Staphylococcus aureus [20] = test: Synergistic antibacterial activity against multidrug-resistant Staphylococcus aureus isolate 1402 in presence of meropenem by broth microdilution assay; format: functional; in short: as §3
Staphylococcus aureus [21] = test: Synergistic antibacterial activity against multidrug-resistant Staphylococcus aureus isolate 3411 in presence of amoxicillin by broth microdilution assay; format: functional; in short: as §4
Staphylococcus aureus [22] = test: Synergistic antibacterial activity against multidrug-resistant Staphylococcus aureus isolate 2901 in presence of cefuroxime by broth microdilution assay; format: functional; in short: as §4
Staphylococcus aureus [23] = test: Synergistic antibacterial activity against multidrug-resistant Staphylococcus aureus isolate 1749 assessed as fractional Inhibitory concentration index in presence of amoxicillin by broth microdilution assay; format: functional; in short: as §1
Staphylococcus aureus [24] = test: Synergistic antibacterial activity against multidrug-resistant Staphylococcus aureus isolate 3267 assessed as fractional Inhibitory concentration index in presence of methicillin by broth microdilution assay; format: functional
Staphylococcus aureus [25] = test: Synergistic antibacterial activity against multidrug-resistant Staphylococcus aureus isolate 3589 in presence of amoxicillin by broth microdilution assay; format: functional
Staphylococcus aureus [26] = test: Synergistic antibacterial activity against multidrug-resistant Staphylococcus aureus isolate 1402 assessed as fractional Inhibitory concentration index in presence of amoxicillin by broth microdilution assay; format: functional; in short: as §1
Staphylococcus aureus [27] = test: Antibacterial activity against multidrug-resistant Staphylococcus aureus isolate 358 by broth microdilution assay; format: functional; in short: as §2
Staphylococcus aureus [28] = test: Antibacterial activity against multidrug-resistant Staphylococcus aureus isolate 1749 by broth microdilution assay; format: functional; in short: as §2
Staphylococcus aureus [29] = test: Synergistic antibacterial activity against multidrug-resistant Staphylococcus aureus isolate 2901 assessed as fractional Inhibitory concentration index in presence of methicillin by broth microdilution assay; format: functional
Staphylococcus aureus [30] = test: Synergistic antibacterial activity against multidrug-resistant Staphylococcus aureus isolate 2490 in presence of cefuroxime by broth microdilution assay; format: functional; in short: as §3
Staphylococcus aureus [31] = test: Antibacterial activity against Staphylococcus aureus ATCC 29213 harboring FtsZ 32 mutation after 20 hrs; format: functional; conditions: ATCC 29213, 20 h
In short: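 Broth microdilution MIC per CLSI guidelines, compounds dissolved in DMSO. Resistant mutants were selected by serial passage of ATCC 29213 in LB at 37 °C with shaking at 250 rpm. Each 20 h culture started at half the MIC, and the concentration was doubled at each transfer. Growth inhibition was read by eye, in duplicate.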

Staphylococcus aureus [32] = test: Synergistic antibacterial activity against multidrug-resistant Staphylococcus aureus isolate 2490 in presence of methicillin by broth microdilution assay; format: functional; in short: as §3
Staphylococcus aureus [33] = test: Synergistic antibacterial activity against multidrug-resistant Staphylococcus aureus isolate 2490 assessed as fractional Inhibitory concentration index in presence of cefuroxime by broth microdilution assay; format: functional; in short: as §1
Staphylococcus aureus [34] = test: Synergistic antibacterial activity against multidrug-resistant Staphylococcus aureus isolate 3267 in presence of amoxicillin by broth microdilution assay; format: functional; in short: as §4
Staphylococcus aureus [35] = test: Synergistic antibacterial activity against multidrug-resistant Staphylococcus aureus isolate 2516 assessed as fractional Inhibitory concentration index in presence of cefuroxime by broth microdilution assay; format: functional; in short: as §1
Staphylococcus aureus [36] = test: Synergistic antibacterial activity against multidrug-resistant Staphylococcus aureus isolate 1344 in presence of cloxacillin by broth microdilution assay; format: functional; in short: as §3

In the case of CCCCCCCCCNc1ccc(F)c(C(N)=O)c1F, the “fractional inhibitory concentration index (FICI)” value (Staphylococcus aureus [1]) is reported as 1.1, the MIC (Staphylococcus aureus [2]) is reported as 128 µg/mL (≈ 429 µM) and the “fractional inhibitory concentration index (FICI)” value (Staphylococcus aureus [3]) is reported as 0.3. The “fractional inhibitory concentration index (FICI)” value (Staphylococcus aureus [4]) was 0.1, the “fractional inhibitory concentration index (FICI)” value (Staphylococcus aureus [5]) was 2 and the MIC (Staphylococcus aureus [6]) was 4 µg/mL. For the same molecule, the MIC (Staphylococcus aureus [7]) was 2 µg/mL, the “fractional inhibitory concentration index (FICI)” value (Staphylococcus aureus [8]) was 0.3 and the “fractional inhibitory concentration index (FICI)” value (Staphylococcus aureus [9]) was 4. The “fractional inhibitory concentration index (FICI)” value (Staphylococcus aureus [10]) was 0.2, the AUC(0-inf) [11] was 10300 ng·h/mL and the MIC (Staphylococcus aureus [12]) was 4 µg/mL. For the same molecule, the MIC (Staphylococcus aureus [13]) was 4 µg/mL (≈ 13.4 µM), the “fractional inhibitory concentration index (FICI)” value (Staphylococcus aureus [14]) was 0.3 and the MIC (Staphylococcus aureus [15]) was 16 µg/mL. It also gave an MIC (Staphylococcus aureus [16]) of 2 µg/mL, an MIC (Staphylococcus aureus [17]) of 4 µg/mL and an MIC (Staphylococcus aureus [18]) of 16 µg/mL (≈ 53.6 µM). For the same molecule, the “fractional inhibitory concentration index (FICI)” value (Staphylococcus aureus [19]) was 4, the MIC (Staphylococcus aureus [20]) was 4 µg/mL and the MIC (Staphylococcus aureus [21]) was 4 µg/mL. For the same molecule, the MIC (Staphylococcus aureus [22]) was 2 µg/mL, the “fractional inhibitory concentration index (FICI)” value (Staphylococcus aureus [23]) was 1 and the “fractional inhibitory concentration index (FICI)” value (Staphylococcus aureus [24]) was 0.1. For the same molecule, the MIC (Staphylococcus aureus [25]) was 8 µg/mL, the “fractional inhibitory concentration index (FICI)” value (Staphylococcus aureus [26]) was 1 and the MIC (Staphylococcus aureus [27]) was 16 µg/mL (≈ 53.6 µM). For the same molecule, the MIC (Staphylococcus aureus [28]) was 2 µg/mL (≈ 6.7 µM), the “fractional inhibitory concentration index (FICI)” value (Staphylococcus aureus [29]) was 0 and the MIC (Staphylococcus aureus [30]) was 2 µg/mL. The MIC (Staphylococcus aureus [31]) was 32 µg/mL (≈ 107 µM), the MIC (Staphylococcus aureus [32]) was 4 µg/mL and the “fractional inhibitory concentration index (FICI)” value (Staphylococcus aureus [33]) was 0.2. For the same molecule, the MIC (Staphylococcus aureus [34]) was 2 µg/mL, the “fractional inhibitory concentration index (FICI)” value (Staphylococcus aureus [35]) was 0.1 and the MIC (Staphylococcus aureus [36]) was 1 µg/mL.
